Measured values from ChEMBL document CHEMBL2202972, “Synthesis and biological evaluation of 2-substituted-4-(3',4',5'-trimethoxyphenyl)-5-aryl thiazoles as anticancer agents” (Bioorg Med Chem, 2012).
Each block holds one molecule with its values, some of them ahead of it. Activity calls are given as the source filed them. The rule behind the calls is not given here.

Key:
[1] = system: A549; assay: Antiproliferative activity against human A549 cells after 72 hrs by MTT assay; type: functional, cell-based; settings: A549, 72 h
[2] = system: HT-29; assay: Antiproliferative activity against human HT-29 cells after 72 hrs by MTT assay; type: functional, cell-based; settings: HT-29, 72 h
[3] = system: HeLa; assay: Antiproliferative activity against human HeLa cells after 72 hrs by MTT assay; type: functional, cell-based
[4] = system: HL-60; assay: Antiproliferative activity against human HL60 cells after 72 hrs by MTT assay; type: functional, cell-based; settings: HL-60, 72 h
[5] = system: MCF7; assay: Antiproliferative activity against human MCF7 cells after 72 hrs by MTT assay; type: functional, cell-based; settings: MCF7, 72 h
[6] = system: Jurkat; assay: Antiproliferative activity against human Jurkat cells after 72 hrs by MTT assay; type: functional, cell-based
How it was run: (§1)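 Cells seeded at 8 × 10³ per well and incubated 18 h at 37 °C, 5% CO₂, then exposed to a range of compound concentrations for 72 h at 37 °C. Jurkat and HL-60 were grown in RPMI-1640, the others in DMEM, with penicillin, streptomycin and 10% FBS. DMSO stocks (10 mM); DMSO ≤0.25% final. Viability by MTT. […] Mean ± SE of ≥3 independent experiments.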

[7] = Inhibition of bovine brain tubulin polymerization preincubated for 15 mins by turbidimetric analysis; parameters: species or system Bos taurus
How it was run: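 Bovine brain tubulin (10 μM) in glutamate buffer preincubated with varying compound concentrations for 15 min at 30 °C, then chilled to 0 °C. GTP 0.4 mM added and mixtures warmed to 30 °C in a spectrophotometer; assembly followed by turbidity at 350 nm.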

[8] = system: CCRF-CEM; assay: Resistance ratio of IC50 for human vinblastine-resistant CEM/VBL100 cells overexpressing P-glycoprotein to IC50 for human CEM cells; type: functional
[9] = species on record: Bos taurus; assay: Displacement of [3H]colchicine from tubulin in bovine brain at 5 uM DEAE-cellulose filter method
[10] = Antiproliferative activity against human doxorubicin-resistant LoVo/DX cells overexpressing P-glycoprotein after 72 hrs by MTT assay; type: functional, cell-based
How it was run: (§2)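 Resistant sublines cultured under selection: LoVo^Doxo (doxorubicin-resistant LoVo subclone) in complete Ham's F12 with doxorubicin 0.1 μg/mL; A549-T12 in complete DMEM with taxol 12 nM. Seeded at 8 × 10³ per well, 18 h preincubation, then 72 h compound exposure at 37 °C. MTT read-out.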

[11] = system: HeLa; assay: Induction of apoptosis in human HeLa cells assessed as caspase-3 activation at 250 to 500 nM after 24 to 48 hrs by Western blot analysis; type: functional, cell-based
How it was run: (§3)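 HeLa cells treated for 24 or 48 h, washed twice with ice-cold PBS and lysed on ice 30 min; lysates spun at 15000 ×g, 4 °C. Protein (20 μg) resolved by SDS–PAGE on 7.5–15% gels and blotted to PVDF. Specific primary antibodies for 2 h at room temperature, then peroxidase secondary for 60 min, ECL detection. Membranes stripped and reprobed for β-actin as loading control.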

[12] = Growth inhibition of human resting PBL after 72 hrs by MTT assay; type: cell-based; settings: resting peripheral blood lymphocytes (PBL)
[13] = system: HeLa; assay: Induction of apoptosis in human HeLa cells at 500 nM after 24 to 48 hrs by Annexin V-FITC/propidium iodide staining based biparametric cytofluorimetric analysis; type: functional, cell-based
How it was run: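 HeLa cells treated at 250 or 500 nM for 24 or 48 h, then labelled with annexin-V-FITC (phosphatidylserine) plus propidium iodide. Red and green fluorescence measured by biparametric flow cytometry. Mean ± SEM of three independent experiments.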

[14] = system: HeLa; assay: Downregulation of Mcl-1 expression in human HeLa cells at 250 to 500 nM after 24 hrs by Western blot analysis; type: functional, cell-based; how it was run: as §3
[15] = system: LoVo; assay: Antiproliferative activity against human LoVo cells after 72 hrs by MTT assay; type: functional, cell-based; how it was run: as §1
[16] = system: Jurkat; assay: Cell cycle arrest in human Jurkat cells assessed as accumulation of cells at G2/M phase at 125 nM after 24 hrs by propidium iodide staining based flow cytometric analysis; type: functional
How it was run: (§4)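 HeLa or Jurkat cells (5 × 10⁵, exponential growth) treated 24 h with 31–500 nM compound. Cells fixed in ice-cold 70% ethanol, treated with lysis buffer containing RNase A and 0.1% Triton X-100, then stained with propidium iodide. DNA content measured by flow cytometry to give phase distribution. Mean ± SEM of three independent experiments.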

[17] = system: HeLa; assay: Effect on cyclin B expression in human HeLa cells at 250 to 500 nM after 24 hrs by Western blot analysis; type: functional, cell-based; how it was run: as §3
[18] = system: HeLa; assay: Induction of apoptosis in human HeLa cells assessed as disappearance of uncleaved caspase-2 protein at 250 to 500 nM after 24 to 48 hrs by Western blot analysis; type: functional, cell-based; how it was run: as §3
[19] = system: PBL; assay: Growth inhibition of PHA-stimulated human PBL after 72 hrs by MTT assay; type: functional
[20] = biological target: T1, M-phase inducer phosphatase 3 (Homo sapiens) (UniProt P30307); assay: Induction of cdc25C phosphorylation in human HeLa cells at 250 to 500 nM after 24 to 48 hrs by Western blot analysis; type: cell-based; how it was run: as §3
T1 sequence (whole entry): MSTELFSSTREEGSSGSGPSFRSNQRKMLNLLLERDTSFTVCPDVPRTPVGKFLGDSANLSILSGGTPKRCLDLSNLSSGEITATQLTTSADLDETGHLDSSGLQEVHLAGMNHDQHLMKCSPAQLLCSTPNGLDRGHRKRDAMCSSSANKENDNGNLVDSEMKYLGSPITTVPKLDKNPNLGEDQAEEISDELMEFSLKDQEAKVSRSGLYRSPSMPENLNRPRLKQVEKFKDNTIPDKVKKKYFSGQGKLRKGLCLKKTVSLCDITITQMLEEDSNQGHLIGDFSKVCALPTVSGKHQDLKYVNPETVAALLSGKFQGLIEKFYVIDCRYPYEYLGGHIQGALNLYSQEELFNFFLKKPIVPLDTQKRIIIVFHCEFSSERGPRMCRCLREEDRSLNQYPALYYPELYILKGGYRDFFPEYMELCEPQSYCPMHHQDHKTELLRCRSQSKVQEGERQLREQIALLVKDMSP

[21] = system: HeLa; assay: Induction of survivin phosphorylation at Thr34 in human HeLa cells at 250 to 500 nM after 24 to 48 hrs by Western blot analysis
[22] = system: HeLa; assay: Effect on Bax expression in human HeLa cells at 250 to 500 nM after 24 to 48 hrs by Western blot analysis; type: functional, cell-based; how it was run: as §3
[23] = system: HeLa; assay: Cell cycle arrest in human HeLa cells assessed as accumulation of cells at G2/M phase at 125 nM after 24 hrs by propidium iodide staining based flow cytometric analysis; type: functional; how it was run: as §4
[24] = system: HeLa; assay: Downregulation of Xiap expression in human HeLa cells at 250 to 500 nM after 24 hrs by Western blot analysis; type: functional, cell-based; how it was run: as §3
[25] = system: LoVo; assay: Resistance ratio of IC50 for human doxorubicin-resistant LoVo/DX cells overexpressing P-glycoprotein to IC50 for human LoVo cells; type: functional
[26] = system: HeLa; assay: Induction of apoptosis in human HeLa cells assessed as appearance of cleaved caspase-8 protein at 250 to 500 nM after 24 to 48 hrs by Western blot analysis; type: functional, cell-based; how it was run: as §3
[27] = system: HeLa; assay: Induction of apoptosis in human HeLa cells assessed as ROS production; type: functional, cell-based
[28] = Antiproliferative activity against human vinblastine-resistant CEM/VBL100 cells overexpressing P-glycoprotein after 72 hrs by MTT assay; type: functional, cell-based; settings: CEM/VBL100, 72 h
[29] = system: A549; assay: Resistance ratio of IC50 for human taxol-resistant A549-T12 cells expressing tubulin mutant gene to IC50 for human A549 cells; type: functional
[30] = Antiproliferative activity against human taxol-resistant A549-T12 cells expressing tubulin mutant gene after 72 hrs by MTT assay; type: functional, cell-based; settings: A549, 72 h; how it was run: as §2
[31] = system: HeLa; assay: Downregulation of Bcl-2 expression in human HeLa cells at 250 to 500 nM after 24 to 48 hrs by Western blot analysis; type: functional, cell-based; how it was run: as §3
[32] = biological target: T1, M-phase inducer phosphatase 3 (Homo sapiens); assay: Induction of cdc25C phosphorylation in human HeLa cells assessed as cdc2 kinase dephosphorylation at Tyr15 in human HeLa cells at 250 to 500 nM after 24 to 48 hrs by Western blot analysis; type: cell-based; how it was run: as §3
[33] = system: CCRF-CEM; assay: Antiproliferative activity against human CEM cells after 72 hrs by MTT assay; type: functional, cell-based
[34] = system: HeLa; assay: Induction of apoptosis in human HeLa cells assessed as increase in caspase-3-mediated PARP cleavage at 250 to 500 nM after 24 to 48 hrs by Western blot analysis; type: functional, cell-based; how it was run: as §3
[35] = system: HeLa; assay: Induction of apoptosis in human HeLa cells assessed as mitochondrial polarization; type: functional, cell-based
[36] = system: HeLa; assay: Induction of apoptosis in human HeLa cells assessed as effect on caspase-9 activation at 250 to 500 nM after 24 to 48 hrs by Western blot analysis; type: functional, cell-based; how it was run: as §3

SMILES: COc1ccc(-c2sc(N(C)C)nc2-c2cc(OC)c(OC)c(OC)c2)cc1
- IC50 [1]: > 10 µM
- IC50 [2]: 0.497 µM
- IC50 [3]: 3.37 µM
- IC50 [4]: 1.89 µM
- IC50 [5]: 8.36 µM
- IC50 [6]: 7.6 µM
- IC50 [7]: > 20 µM

SMILES: CC[C@]1(O)C[C@@H]2CN(CCc3c([nH]c4ccccc34)[C@@](C(=O)OC)(c3cc4c(cc3OC)N(C)[C@H]3[C@@](O)(C(=O)OC)[C@H](OC(C)=O)[C@]5(CC)C=CCN6CC[C@]43[C@@H]65)C2)C1 [VINBLASTINE]
- Ratio IC50 [8]: 256.2

SMILES: CCOc1ccc(-c2sc(C)nc2-c2cc(OC)c(OC)c(OC)c2)cc1
- IC50 [1]: 3.32 µM
- IC50 [2]: 0.487 µM
- IC50 [3]: 1.87 µM
- inhibition [9]: 51%
- IC50 [4]: 0.253 µM
- IC50 [5]: 0.0423 µM
- IC50 [6]: 1.74 µM
- IC50 [7]: 1.2 µM

SMILES: COc1cccc2c1C(=O)c1c(O)c3c(c(O)c1C2=O)C[C@@](O)(C(=O)CO)C[C@@H]3O[C@H]1C[C@H](N)[C@H](O)[C@H](C)O1 [DOXORUBICIN]
- IC50 [10]: 13.2 µM

Further lines, with some results ahead:

- IC50 [1]: 0.125 µM
- IC50 [2]: 0.423 µM
- IC50 [3]: 0.0691 µM
- inhibition [9]: 68%
- IC50 [4]: 0.0181 µM
- IC50 [5]: 0.0101 µM
- IC50 [6]: 0.019 µM
- IC50 [7]: 1.2 µM
SMILES: CNc1nc(-c2cc(OC)c(OC)c(OC)c2)c(-c2ccc(C)cc2)s1

- IC50 [1]: 3.96 µM
- IC50 [2]: 3.92 µM
- IC50 [3]: 4.14 µM
- IC50 [4]: 3.48 µM
- IC50 [5]: > 10 µM
- IC50 [6]: 6.66 µM
- IC50 [7]: > 20 µM
SMILES: COc1cc(-c2nc(N(C)C)sc2-c2ccc(C)cc2)cc(OC)c1OC

- IC50 [15]: 0.072 µM
- Activity [20]: Active
- IC50 [2]: 0.702 µM
- IC50 [3]: 0.0821 µM
- inhibition [9]: 66%
- IC50 [4]: 0.205 µM
- Activity [32]: Active
- IC50 [5]: 0.0334 µM
- IC50 [33]: 0.061 µM
- IC50 [6]: 0.0486 µM
- IC50 [7]: 1.1 µM
SMILES: COc1cc(-c2nc(C)sc2-c2ccc3ccccc3c2)cc(OC)c1OC
- Activity [11]: Active
- GI50 at 72 h [12]: 1.27 µM
- IC50 [10]: 0.15 µM
- Activity [13]: Active
- Activity [14]: Active
- Activity [16]: Active
- Activity [17]: inactive
- Activity [18]: Active
- GI50 [19]: 0.285 µM
- Activity [21]: Active
- Activity [22]: inactive
- Activity [23]: Active
- Activity [24]: Active
- Ratio IC50 [25]: 2.1
- Activity [26]: Active
- Activity [27]: Active
- IC50 [28]: 0.088 µM
- Ratio IC50 [29]: 1
- IC50 [30]: 0.121 µM
- Activity [31]: Active
- Ratio IC50 [8]: 1.4
- Activity [34]: Active
- Activity [35]: Active
- Activity [36]: inactive

- IC50 [1]: 4.29 µM
- IC50 [2]: 0.396 µM
- IC50 [3]: 3.83 µM
- IC50 [4]: > 10 µM
- IC50 [5]: > 10 µM
- IC50 [6]: 7.11 µM
SMILES: COc1cc(-c2nc(C)sc2-c2ccc(C(F)(F)F)cc2)cc(OC)c1OC
